The text below walks through data of ChEMBL document CHEMBL3351381, “Synthesis, structure-activity relationship studies, and antibacterial evaluation of 4-chromanones and chalcones, as well as olympicin A and derivatives” (J Med Chem, 2014).

In brackets after ≈: the same amount, converted by molar mass. Activity calls are given as the source filed them. The calls are words filed in the database; no cut-off is given here.

Data set [1] can be described thus: Inhibition of purified recombinant Escherichia coli topoisomerase 1 assessed as relaxation of supercoiled plasmid DNA after 30 mins by electrophoretic analysis.
Another data set has as its system Klebsiella pneumoniae. Description: Antimicrobial activity against Klebsiella pneumoniae ATCC 33495 at >200 ug/ml by microbroth dilution method. It is filed as functional.
Data set [2] can be described thus: Selectivity index, ratio of CC50 for african green monkey Vero cells to IC50 for methicillin-resistant Staphylococcus aureus NRS 70. The class given is functional. The essentials: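 Vero kidney epithelial cells were grown in DMEM/10% FBS, trypsinized, seeded at about 10% confluence and left overnight to adhere. They were then exposed to 2-fold serial compound dilutions in DMEM/FBS, and viability was read by MTT after overnight solubilization. SI = cytotoxic IC50 divided by MIC against MRSA.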

Data set [3] is described as follows: Inhibition of Escherichia coli topoisomerase 4 assessed as inhibition of decatenation of catenated kinetoplast DNA after 30 mins by electrophoretic analysis.
The test system of another data set is Enterococcus faecalis. Put plainly: Antimicrobial activity against Enterococcus faecalis ATCC 33186 by microbroth dilution method. It is filed as functional.
Data set [4] concerns Escherichia coli. Put plainly: Antimicrobial activity against Escherichia coli K-12 by microbroth dilution method. The class given is functional.
The next data set concerns Pseudomonas aeruginosa. Put plainly: Antimicrobial activity against Pseudomonas aeruginosa PAO1 at >200 ug/ml by microbroth dilution method. The class given is functional.
Data set [5] relates to Staphylococcus aureus. Put plainly: Bactericidal activity against Staphylococcus aureus Newman assessed as log reduction in bacterial cell count at 4 times MIC at 6 hrs by time-kill assay relative to control. It is filed as functional.
Data set [6] concerns Staphylococcus aureus. Put plainly: Antimicrobial activity against methicillin-resistant Staphylococcus aureus NRS 70 by microbroth dilution method. It is filed as functional.
Data set [7] in a line: Solubility of the compound in DMEM/FBS medium. The class given is physicochemical. The essentials:
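Solubility limit estimated from 2-fold serial dilutions in DMEM with 5% FBS kept overnight at 37 °C; highest concentration with no visible precipitate taken.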

The test system of data set [8] is Escherichia coli. Put plainly: Antimicrobial activity against tolC-deficient Escherichia coli by microbroth dilution method. It is filed as functional.
Data set [9] deals with Staphylococcus aureus. Put plainly: Antimicrobial activity against methicillin-sensitive Staphylococcus aureus ATCC 29213 by microbroth dilution method. It is filed as functional.
Data set [10] relates to Mycobacterium tuberculosis. Description: Antimicrobial activity against Mycobacterium tuberculosis H37Rv by microbroth dilution method. The class given is functional.
The subject of another data set is Vero. Put plainly: Cytotoxicity against african green monkey Vero cells assessed as reduction in cell viability by MTT assay. The class given is cell-based. The settings on record: Chlorocebus sabaeus. The essentials: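 Vero kidney epithelial cells (ATCC CCL-81) in DMEM/10% FBS, trypsinized, seeded near 10% confluence, left overnight to adhere; medium swapped for DMEM/FBS with 2-fold serial compound dilutions.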

In data set [11] the test system is Staphylococcus aureus. Description: Antimicrobial activity against Staphylococcus aureus Newman. It is filed as functional.
The subject of data set [12] is Staphylococcus aureus. Description: Disruption of membrane potential in Staphylococcus aureus Newman assessed as […] using DiOC2(3) probe by fluorescence assay. The class given is functional. The essentials: (§1)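 S. aureus Newman grown to OD600nm ≈ 0.3 in Mueller–Hinton II, stained with DiOC2(3) and run on flow cytometry; red/green fluorescence ratio gives membrane potential. CCCP positive control, vancomycin negative control.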

The test system of data set [13] is Staphylococcus aureus. Put plainly: Bactericidal activity against Staphylococcus aureus Newman assessed as log reduction in bacterial cell count at 4 times MIC up to 24 hrs by time-kill assay relative to control. The class given is functional.
For data set [14], the system named is Staphylococcus aureus. Description: Bactericidal activity against Staphylococcus aureus Newman assessed as log reduction in bacterial cell count at MIC up to 24 hrs by time-kill assay relative to control. The class given is functional.
For data set [15], the system named is Staphylococcus aureus. Put plainly: Disruption of membrane potential in Staphylococcus aureus Newman assessed as […] at 4 times MIC using DiOC2(3) probe by fluorescence assay. It is filed as functional. The essentials:
as §1

In another data set the target is DNA gyrase (Escherichia coli, UniProt P0AES4+P0AES6). Put plainly: Inhibition of Escherichia coli DNA gyrase assessed as supercoiled plasmid DNA formation after 30 mins by electrophoretic analysis. It is filed as protein-complex assay.
For data set [16], the system named is Staphylococcus aureus. Put plainly: Bacteriostatic activity against Staphylococcus aureus Newman assessed as log reduction in bacterial cell count at 4 times MIC up to 24 hrs by time-kill assay relative to control. The class given is functional.

In the case of `C=CCOc1ccccc1/C=C/C(=O)c1ccc(O)cc1O`, the IC50 in data set [1] is greater than 500 µM; in data set [3], 250 µM; with Vero, 21.2 µg/mL (≈ 71.5 µM). Further, the minimum inhibitory concentration (MIC) against Klebsiella pneumoniae is greater than 200 µg/mL; in the data set on Enterococcus faecalis, 12.5 µg/mL (≈ 42.2 µM); against Escherichia coli [4] it was greater than 200 µg/mL; against Pseudomonas aeruginosa it was greater than 200 µg/mL; with Staphylococcus aureus [6], 0.39 µg/mL (≈ 1.32 µM); against Escherichia coli [8], 3.13 µg/mL (≈ 10.6 µM). In addition, the MIC against Staphylococcus aureus [9] came out at 6.25 µg/mL (≈ 21.1 µM); in [10], 200 µg/mL (≈ 675 µM). In data set [2], the “Selectivity Index” value turned out to be 54.4. The LCK with Staphylococcus aureus [5] is 6. The solubility in [7] was greater than 200 µg/mL.

Regarding `CC1(C)C2CC=C(/C=C/C(=O)c3ccc(O)cc3O)C1C2` (stereo not drawn), the figures for the IC50 (in data set [1]; in data set [3]; in the data set with Vero) were greater than 500 µM, 60 µM and 6.9 µg/mL (≈ 24.3 µM), respectively. Moreover, the MIC was greater than 200 µg/mL against Klebsiella pneumoniae; 1.56 µg/mL (≈ 5.49 µM) in the data set on Staphylococcus aureus [11]; 3.13 µg/mL (≈ 11 µM) against Enterococcus faecalis; greater than 200 µg/mL with Escherichia coli [4]; greater than 200 µg/mL against Pseudomonas aeruginosa; 1.56 µg/mL (≈ 5.49 µM) against Staphylococcus aureus [6]. The MIC in the data set with Escherichia coli [8] worked out at 1.56 µg/mL (≈ 5.49 µM); against Staphylococcus aureus [9], 1.56 µg/mL (≈ 5.49 µM); in [10], 100 µg/mL (≈ 352 µM). For the same molecule, the “Selectivity Index” value in [2] was found to be 4.4. Further, the Activity result in the data set with Staphylococcus aureus [12] was “Dose-dependent effect”. Also, the figures for the LCK with Staphylococcus aureus [13] and in the data set on Staphylococcus aureus [14] were greater than 6 and 3, respectively. This molecule returned a solubility in data set [7] greater than 200 µg/mL. Further, in the data set with Staphylococcus aureus [15], the outcome was Active.

Regarding `CN[C@H](CC(C)C)C(=O)N[C@H]1C(=O)N[C@@H](CC(N)=O)C(=O)N[C@H]2C(=O)N[C@H]3C(=O)N[C@H](C(=O)N[C@H](C(=O)O)c4cc(O)cc(O)c4-c4cc3ccc4O)[C@H](O)c3ccc(c(Cl)c3)Oc3cc2cc(c3O[C@@H]2O[C@H](CO)[C@@H](O)[C@H](O)[C@H]2O[C@H]2C[C@](C)(N)[C@H](O)[C@H](C)O2)Oc2ccc(cc2Cl)[C@H]1O` [VANCOMYCIN], the MIC was greater than 200 µg/mL against Klebsiella pneumoniae; 0.8 µg/mL (≈ 0.552 µM) in the data set on Staphylococcus aureus [11]; 0.78 µg/mL (≈ 0.538 µM) against Enterococcus faecalis; 100 µg/mL (≈ 69 µM) against Escherichia coli [4]; greater than 200 µg/mL in the data set on Pseudomonas aeruginosa; less than 0.2 µg/mL against Staphylococcus aureus [6]. The results for the MIC in the data set with Escherichia coli [8] and in the data set on Staphylococcus aureus [9] were 100 µg/mL (≈ 69 µM) and 0.39 µg/mL (≈ 0.269 µM), respectively. Further, in the data set with Staphylococcus aureus [15], the outcome was inactive.

`O=C(/C=C/c1ccc(N2CCCCC2)cc1)c1ccc(O)cc1O`: the IC50 is greater than 500 µM in data set [1], 500 µM in data set [3], greater than 1000 µM at DNA gyrase and 16.7 µg/mL (≈ 51.6 µM) with Vero. Besides, the MIC was greater than 200 µg/mL with Klebsiella pneumoniae; 25 µg/mL (≈ 77.3 µM) in the data set on Enterococcus faecalis; greater than 200 µg/mL against Escherichia coli [4]; greater than 200 µg/mL against Pseudomonas aeruginosa; 3.13 µg/mL (≈ 9.68 µM) against Staphylococcus aureus [6]; 12.5 µg/mL (≈ 38.7 µM) in the data set with Escherichia coli [8]. Besides, the results for the MIC (against Staphylococcus aureus [9]; in [10]) were 3.13 µg/mL (≈ 9.68 µM) and 100 µg/mL (≈ 309 µM), respectively. In addition, in [2], the “Selectivity Index” value is given as 5.3. The Activity entry in the data set with Staphylococcus aureus [12] is “Dose-dependent effect”. The molecule also registered a solubility in data set [7] of 100 µg/mL (≈ 309 µM). The LCK entry with Staphylococcus aureus [16] is listed as “<=3”. Besides, the outcome in the data set on Staphylococcus aureus [15] was Active.
